Source: ChEMBL document CHEMBL1152954, “Discovery, characterization and comparison of inhibitors of Bacillus anthracis and Staphylococcus aureus replicative DNA helicases” (Bioorg Med Chem, 2009)
Values after ≈ are worked out from the molar mass of the structure shown. Active and inactive are the calls of the source. No cut-off for these calls is given here.

What was measured:
[1] = Inhibition of Bacillus subtilis DNA gyrase by gel mobility assay
In short: (§1)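 B. subtilis DNA gyrase activity measured by a published gel mobility assay; compounds tested up to 50 μM.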

Bacillus anthracis [2] = assay: Antibacterial activity against permeabilized polA-deficient Bacillus anthracis Sterne assessed as inhibition of DNA replication by cell based assay; assay type: functional, organism-based
In short: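 ATP-dependent DNA replication measured in permeabilized ΔpolA B. anthracis Sterne cells by a modified Brown et al. method, testing whether compounds block an intact replisome.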

Bacillus anthracis [3] = assay: Antibacterial activity against Bacillus anthracis Sterne by broth microdilution method; assay type: functional
Staphylococcus aureus [4] = assay: Antibacterial activity against Staphylococcus aureus Smith by broth microdilution method; assay type: functional
DnaC helicase = target: T1, DnaC helicase (Staphylococcus aureus, UniProt Q9AQH7); assay: Inhibition of Staphylococcus aureus Smith DNA helicase DnaC assessed as strand unwinding after 30 mins by FRET assay
T1 sequence (Q9AQH7 whole entry): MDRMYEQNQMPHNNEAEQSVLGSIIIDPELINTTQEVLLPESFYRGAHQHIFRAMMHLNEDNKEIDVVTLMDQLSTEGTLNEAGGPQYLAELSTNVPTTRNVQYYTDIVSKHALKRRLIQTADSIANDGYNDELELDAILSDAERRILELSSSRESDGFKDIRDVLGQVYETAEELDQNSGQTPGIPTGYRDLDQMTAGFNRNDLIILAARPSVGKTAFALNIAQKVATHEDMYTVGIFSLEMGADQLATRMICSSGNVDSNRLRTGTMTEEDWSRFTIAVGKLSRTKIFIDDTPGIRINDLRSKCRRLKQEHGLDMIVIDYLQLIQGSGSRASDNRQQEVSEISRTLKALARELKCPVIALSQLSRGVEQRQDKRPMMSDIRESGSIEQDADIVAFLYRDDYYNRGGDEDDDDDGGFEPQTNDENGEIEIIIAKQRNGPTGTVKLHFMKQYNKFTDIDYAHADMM

HeLa = assay: Cytotoxicity against human HeLa cells by MTT assay; assay type: cell-based
Bacillus subtilis [5] = assay: Inhibition of Bacillus subtilis class C DNA polymerase 3
In short: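 B. subtilis Pol IIIC polymerase assay in 96-well format on DNase-activated chromosomal DNA substrate, which needs no helicase function.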

[6] = Selectivity ratio of IC50 for Staphylococcus aureus Smith DNA helicase DnaC to IC50 for Bacillus anthracis DNA helicase DnaB
[7] = system: Geobacillus stearothermophilus; assay: Antibacterial activity against Bacillus stearothermophilus ATCC 12980 by broth microdilution method; assay type: functional
Bacillus subtilis [8] = assay: Antibacterial activity against Bacillus subtilis BD54 by broth microdilution method; assay type: functional
Staphylococcus aureus [9] = assay: Antibacterial activity against Staphylococcus aureus ATCC 25923 by broth microdilution method; assay type: functional
Enterococcus faecalis [10] = assay: Antibacterial activity against Enterococcus faecalis ATCC 29212 by broth microdilution method; assay type: functional
Enterococcus faecalis [11] = assay: Antibacterial activity against vancomycin-resistant Enterococcus faecalis ATCC 51575 by broth microdilution method; assay type: functional
Priestia megaterium = assay: Antibacterial activity against Bacillus megaterium ATCC 12872 by broth microdilution method; assay type: functional
Bacillus licheniformis = assay: Antibacterial activity against Bacillus licheniformis ATCC 14580 by broth microdilution method; assay type: functional; details: DSM 13=ATCC 14580
Bacillus thuringiensis = assay: Antibacterial activity against Bacillus thuringiensis ATCC 10792 by broth microdilution method; assay type: functional
Bacillus cereus = assay: Antibacterial activity against Bacillus cereus ATCC 4342 by broth microdilution method; assay type: functional
Bacillus anthracis [12] = assay: Inhibition of single strand DNA-stimulated ATPase activity of Bacillus anthracis DNA helicase DnaB at 100 uM
In short: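 ssDNA-stimulated ATPase of B. anthracis helicase assayed with 100 μM inhibitor, 0.5 mM ATP and 200 pmole M13mp19 single-stranded DNA.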

Bacillus anthracis [13] = assay: Inhibition of Bacillus anthracis DNA helicase DnaB by competitive inhibition assay in presence of ATP
In short: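 Helicase FRET unwinding kinetics with B. anthracis enzyme, varying both ATP (0.625, 1.25, 2.5 mM and higher) and inhibitor concentrations; analysed by Dixon plot (1/V vs [I]).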

Bacillus anthracis [14] = assay: Inhibition of Bacillus anthracis DNA helicase DnaB by Lineweaver-Burke plot analysis in presence of DNA substrate
In short: (§2)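 FRET strand-unwinding assay with purified B. anthracis helicase, 6-FAM/BHQ1 annealed 60-mer duplex, pH 7.9 Tris, 2 mM MgCl2, 25 mM NaCl, 0.01% Triton X-100, 2.5 mM ATP, room temperature 30 min. Oligo substrate and inhibitor concentrations varied; Ki taken from a Dixon plot.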

[15] = Inhibition of Bacillus anthracis DNA helicase DnaB by Dixon plot analysis in presence of annealed oligonucleotide substrate; in short: as §2
Bacillus subtilis [16] = assay: Inhibition of Bacillus subtilis DNA gyrase up to 50 uM by gel mobility assay; in short: as §1
Bacillus anthracis [17] = assay: Antibacterial activity against Bacillus anthracis Sterne at 4 times MIC within 5.5 hrs; assay type: functional, organism-based
Staphylococcus aureus [18] = assay: Antibacterial activity against methicillin-resistant Staphylococcus aureus isolate 1094 by broth microdilution method; assay type: functional
Escherichia coli [19] = assay: Antibacterial activity against Escherichia coli 700 expressing […] gene by broth microdilution method; assay type: functional
Escherichia coli [20] = assay: Antibacterial activity against TolC deficient Escherichia coli 701 by broth microdilution method; assay type: functional

SMILES | IC50 (Bacillus anthracis [2]) [µM] | MIC (Bacillus anthracis [3]) [µM] | MIC (Staphylococcus aureus [4]) [µM] | IC50 (DnaC helicase) [µM] | CC50 (HeLa) [µM] | Ratio IC50 [6] | other results
CO[C@@H]1[C@@H](OC(=O)c2ccc(C)[nH]2)[C@@H](O)[C@@H](Oc2ccc3c(O)c(NC(=O)c4c[nH]c(C(=O)Nc5c(O)c6ccc(O[C@H]7OC(C)(C)[C@H](OC)[C@@H](OC(=O)c8ccc(C)[nH]8)[C@H]7O)c(C)c6oc5=O)c4C)c(=O)oc3c2C)OC1(C)C [COUMERMYCIN] |  |  |  |  |  |  | IC50 [1]: < 1 µM
CCOc1ccccc1C(=O)Nc1nc2ccc(S(N)(=O)=O)cc2s1 | > 100 | > 100 | > 100 | 56 | 10 |  | inhibition (Bacillus subtilis [5]): inactive
Cc1c(Cc2ccccc2)c(=O)oc2c(O)c(O)ccc12 | 10 | 20 (≈ 5.65 µg/mL) | 24 (≈ 6.78 µg/mL) | 42 | 10 | 2 | 
Cc1c(CCC(=O)O)c(=O)oc2c(C)c(OCc3ccc(Br)cc3F)ccc12 | 25 | 10 (≈ 4.49 µg/mL) | > 100 | 180 | > 100 | 2 | MIC [7]: 5.6 µg/mL (≈ 12.5 µM); MIC (Bacillus subtilis [8]): 4.2 µg/mL (≈ 9.35 µM); MIC (Staphylococcus aureus [9]): 11.2 µg/mL (≈ 24.9 µM); MIC (Enterococcus faecalis [10]): > 45 µg/mL; MIC (Enterococcus faecalis [11]): > 45 µg/mL; MIC (Priestia megaterium): > 45 µg/mL; MIC (Bacillus licheniformis): 2.8 µg/mL (≈ 6.23 µM); MIC (Bacillus thuringiensis): 2.8 µg/mL (≈ 6.23 µM); MIC (Bacillus cereus): 2.8 µg/mL (≈ 6.23 µM); inhibition (Bacillus anthracis [12]): 16%; inhibition (Bacillus anthracis [13]): Active; inhibition (Bacillus anthracis [14]): Active; Ki [15]: 8 µM; inhibition (Bacillus subtilis [16]): inactive; Activity (Bacillus anthracis [17]): Active; MIC (Staphylococcus aureus [18]): > 45 µg/mL; MIC (Escherichia coli [19]): > 45 µg/mL; MIC (Escherichia coli [20]): > 45 µg/mL
COc1cc(/C=C2\SC(=S)N(c3cccc(C(F)(F)F)c3)C2=O)cc(OC)c1O | 95 | > 100 | > 100 | 4 | > 100 |  | 
COc1cc(/C=C2\SC(=S)N(c3cccc(Cl)c3)C2=O)cc(OC)c1O | 30 | > 100 | > 100 | 3 | > 100 |  | 
Cc1nc(-c2c[nH]c(C(=O)O)c2)cs1 | > 100 | > 100 | > 100 | 12 | > 100 |  | 
Nn1c(Cc2ccccc2F)nnc1SCc1cc(=O)oc2cc(O)c(O)cc12 | 100 | > 100 | > 100 | 15 | > 100 | 2 | 
COc1cc(/C=C2\SC(=S)N(c3ccc([N+](=O)[O-])cc3)C2=O)cc(OC)c1O |  | > 100 | > 100 | 0.7 | 11 |  | 
COc1ccc(Nc2nc(N)nc(-c3cc4ccccc4o3)n2)cc1 | > 100 | > 100 | > 100 | 21 | 4 |  | 
